Assay results as given in article PMC4245089 (International Journal of Nanomedicine, 2014).
pIC50: −log10 of the molar value. Values joined by “and” are separate entries in the source; they are usually repeats but may differ in a detail not shown here. Equal values may be shown once. “Also recorded” adds a separate entry of the source.

Legend:
[1] = test system: P. falciparum 3D7 strain (chloroquine sensitive); test: Growth inhibition of blood-stage P. falciparum 3D7 by microscopy; type: cell-based, Plasmodium falciparum
Summary of the method: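 Human RBCs were infected with synchronized 3D7 ring stages and held at 10% hematocrit and 2% parasitemia, with medium changed every 24 h. Ten concentrations were run in duplicate, and stage of action was tested at 2.5 μM. Giemsa smears were read at 48 and 72 h. Percent parasitemia was taken as infected/total RBCs over at least ten fields. Dead parasites were scored by lost membrane, shrinkage or unstained cytoplasm.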

[2] = test system: Human fibroblast L-929 cells; test: Cell viability assay; type: cell-based; settings: 8.11-129.88 μmol/L; 24, 48 and 72 hours
Summary of the method: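 L-929 fibroblasts seeded at 1×10^4 cells/well in DMEM. Exposed to native or nanoparticle test compound at 8.11–129.88 μmol/L for 24, 48 and 72 h. MTT (12 mM) added for 2 h at 37°C. Formazan dissolved in DMSO for 1 h at 37°C in the dark. Absorbance read at 595 nm.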

[3] = test system: parasitized erythrocytes; test: Nanotized curcumin uptake assay by fluorimetry, parasitized erythrocytes; type: cell-based; settings: treated (parasitized) cultures, 1 μM
[4] = test system: uninfected erythrocytes; test: Nanotized curcumin uptake assay by fluorimetry, uninfected erythrocytes; type: cell-based; settings: 1 μM
[5] = test system: P. berghei-ANKA; test: Dose kinetics / antimalarial efficacy in P. berghei-ANKA-infected C57BL/6 mice; type: in vivo, Plasmodium berghei; settings: oral, 10 mg/kg body weight
Summary of the method: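 C57BL/6 mice were infected intravenously with 2.5×10^6 P. berghei-ANKA parasites. Oral dosing began 24 h post-infection and ran twice weekly for 1 month at 10, 20 and 40 mg/kg body weight. Parasitemia was counted every fourth day, and mean survival days were recorded. Optimum dose was set by Peterson's test and mortality rate. Data are mean ± SEM, n=6.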

[6] = test system: P. berghei-ANKA-infected C57BL/6 mice; test: Liver and kidney function tests; type: in vivo; settings: serum
[7] = Aqueous dispersibility and storage stability of lyophilized powder; type: physicochemical
[8] = mice, oral
[9] = day 6, curcumin forms 20 mg/kg oral biweekly
[10] = day 15, curcumin forms 20 mg/kg oral biweekly
[11] = day 21, curcumin forms 20 mg/kg oral biweekly

Row | Compound | ALP [6, 9] [KA units] | Bilirubin [6, 9] | Creatinine [6, 9] [mg/dL] | SGOT activity [6, 9] [U/L] | SGPT activity [6, 9] [U/L] | Urea [6, 9] [mg/dL] | ALP [6, 10] [KA units] | Bilirubin [6, 10] [mg/dL] | Creatinine [6, 10] [mg/dL] | SGOT activity [6, 10] [U/L] | SGPT activity [6, 10] [U/L] | Urea [6, 10] [mg/dL] | Bilirubin [6, 11] | Creatinine [6, 11] [mg/dL] | SGOT activity [6, 11] [U/L] | SGPT activity [6, 11] [U/L] | Urea [6, 11] [mg/dL] | other results
1 | COc1cc(C=CC(=O)CC(=O)C=Cc2ccc(O)c(OC)c2)ccc1O [native curcumin, 1,7-bis(4-hydroxy 3-methoxyphenyl)-1,6-heptadiene-3,5-dione] | 30.72±2.92 | 1.6 mg/dL and 1.60 ± 0.36 mg/dL | 3.29 ± 0.37 | 66.43±0.65 | 98.34±4.68 | 54.24 ± 2.37 | 28.81±2.65 | 2.19 ± 0.20 | 2.90 ± 0.46 | 72.80±0.71 | 102.69±5.71 | 61.72 ± 2.61 | 2.10 mg/dL and 2.10 ± 0.25 mg/dL | 2.70 ± 0.51 | 75.71±0.47 | 136.31±6.45 | 87.46 ± 2.54 | pIC50 ([1]; Plasmodium falciparum, 3D7, read-out: IC50 for growth inhibition of parasites): 5.30; parasites eradicated ([1]; synchronized ring stage culture, 2.5 μM, 72 hours): 60%; cytotoxicity (growth inhibition of L-929 cells) [2]: marginal cytotoxic effects; concentration found inside the cells ([3]; first growth cycle, n=3): 300 nM; concentration found inside the cells ([3]; second growth cycle): 250 nM; concentration found inside the cells ([4]; first growth cycle, n=3): 240 nM; concentration found inside the cells ([4]; second growth cycle): 100 nM; survival (to day) [5]: 20 days; ALP [6, 11]: 36.91±2.67 KA units; dispersibility / solubility in water [7]: only soluble in organic solvents such as dimethyl sulfoxide; also recorded: completely insoluble in water; time post-feeding until which curcumin was present/detectable in plasma [8]: 15 h
2 | CCN(CC)CCCC(C)Nc1ccnc2cc(Cl)ccc12 (stereo not drawn) [chloroquine] | 16.4±2.61 | 1.15 ± 0.16 mg/dL | 2.10 ± 0.24 | 36.20±0.72 | 39.41±4.32 | 50.32 ± 2.43 | 10.6±2.31 | 1.82 ± 0.18 | 1.60 ± 0.27 | 33.31±0.61 | 32.34±3.42 | 40.82 ± 2.51 | 0.60 ± 0.24 mg/dL | 1.23 ± 0.17 | 14.14±0.51 | 30.17±3.61 | 33.44 ± 2.56 | –
